RBBP9 inhibitor = human RBBP9 inhibitors, primary screen, biochemical, fluorescence polarization, FP-Rh probe, HTS; recombinant RBBP9; inhibition, % at 7.94 µM; 220,000 tested, 0.2% active; AID 1515, 2009;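 active = inhibition above the campaign mean of all tested compounds plus 3 SD, cut at about 14% in these data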;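 note: plate controls were DMSO wells with RBBP9 for no effect and wells lacking RBBP9 protein for full effect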
Target sequence (O75884 whole entry, looked up): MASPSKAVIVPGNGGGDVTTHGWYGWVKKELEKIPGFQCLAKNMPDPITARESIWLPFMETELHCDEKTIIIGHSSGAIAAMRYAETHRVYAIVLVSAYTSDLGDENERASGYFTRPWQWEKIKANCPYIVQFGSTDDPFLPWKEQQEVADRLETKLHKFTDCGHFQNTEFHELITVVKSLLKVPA
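Test system: recombinant human RBBP9; Timing: 30 min then 45 min, 25 °C; Detection: fluorescence polarization; Control set: RBBP9 with DMSO as uninhibited control, no-protein wells as full inhibition; Compound dosing: one concentration, 7.94 µM nominal, 0.794% DMSO; Probe or stimulus: FP-Rh activity-based probe, 375 nM before mixing.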
TbHK1 inh = Trypanosoma brucei hexokinase 1 inhibitors, primary screen, biochemical, G6PDH-coupled NADH absorbance, MLSCN library; recombinant TbHK1, G6PDH-coupled NADH A340; inhibition, % at 10 µM; 220,000 tested, 0.11% active; AID 1430, 2008;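 active = inhibition of 50% or more in the single-dose primary screen; inactive = inhibition below 50%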
SDO1 yeast rescue = growth rescue of sdo1-depleted yeast, primary screen, S. cerevisiae, bone marrow failure model | S. cerevisiae sdo1-depleted JHY4D growth rescue, OD600 30 h; stronger effect = higher value; pdr5 snq2 efflux-pump mutant strain | z-score at 10 µM | 140,000 tested, 0.21% active | AID 817, 2007;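 active = z-score above 3 at both the 24 hr and the 30 hr optical density reads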;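 note: z-score against mean and SD of all compound wells on the same plate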
p47phox inh = p47phox/p22phox peptide binding inhibitors, primary screen, biochemical, uHTS, NADPH oxidase regulatory subunit. inhibition, % at 24.7 µM. fluorescence polarization, 2 h. 220,000 tested, 0.53% active;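 active = inhibition above about 30%, limit read from the data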;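 note: 0% = p47phox with labelled peptide and 100% = labelled peptide alone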
Target sequence (P14598 whole entry, looked up): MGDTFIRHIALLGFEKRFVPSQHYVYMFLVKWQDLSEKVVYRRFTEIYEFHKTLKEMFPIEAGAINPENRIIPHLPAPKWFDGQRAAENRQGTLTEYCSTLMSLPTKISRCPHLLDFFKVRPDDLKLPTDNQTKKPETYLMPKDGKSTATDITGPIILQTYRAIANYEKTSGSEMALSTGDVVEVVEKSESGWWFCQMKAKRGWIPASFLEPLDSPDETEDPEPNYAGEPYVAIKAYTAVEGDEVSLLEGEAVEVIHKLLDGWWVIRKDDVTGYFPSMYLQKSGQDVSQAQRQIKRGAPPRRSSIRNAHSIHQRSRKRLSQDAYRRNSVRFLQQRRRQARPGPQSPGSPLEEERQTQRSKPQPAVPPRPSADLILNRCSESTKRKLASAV
Yeast life ext = compounds extending yeast replicative lifespan, primary screen, S. cerevisiae, OD615; inhibition of the nicotinamide effect, % at 10 µM; 130,000 tested, 0.68% active; S. cerevisiae growth with nicotinamide; deaD strain in restrictive glucose medium;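 active = inhibition above a set limit, placed 3 SD over the median of all compounds, cut at about 26% in these data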;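 note: 0% = nicotinamide-treated wells and 100% = cells grown without nicotinamide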
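Test system – modified budding yeast, DeaD strain · Compound – single dose 10 µM compound, 0.25% DMSO · Times – culture preincubation 4 h, compound exposure 48 h, both 30 °C · Detection – optical density (absorbance) at 615 nm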
BB579 growth dn = growth inhibitors of yeast BB579 in restrictive medium, primary screen, yeast lifespan-shortening project, S. cerevisiae; OD615, 48 h; 140,000 tested, 0.51% active; inhibition, % at 10 µM;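 active = inhibition above a set limit, 3 SD over the mean compound inhibition, cut at about 44% in these data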
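Test system: Saccharomyces cerevisiae DeaD strain BB579, replicative lifespan model yeast | Buffer or medium: Restrictive CSMM-D medium | Doses: One dose, 10 µM compound with 0.25% DMSO | Incubation: 48 h exposure, 30 °C | Detection: Culture absorbance at 615 nm | Control set: Amphotericin B at 10 µg/mL as positive control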
G6PDH counter = Leuconostoc G6PDH inhibition, confirmation, counter-screen for TbHK1 inhibitor project, biochemical, DPI cherry-picked compounds, single concentration; purified G6PDH, NADH absorbance, 1 h; inhibition, % at 10 µM; AID 2516, 2010; 210 tested, 7% active; shares compounds with TbHK1 inh;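 active = at least 50% inhibition in the glucose-6-phosphate dehydrogenase coupled counterscreen; inconclusive = no clear call, values can overlap the other calls; inactive = inhibition below 50%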
TbHK1 rescreen = TbHK1 inhibitor retest, confirmation, biochemical, DPI cherry-picked primary actives; shares compounds with TbHK1 inh; recombinant TbHK1, G6PDH-coupled NADH A340 absorbance; inhibition, % at 10 µM; 210 tested, 10% active;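 active = inhibition of at least 50% in both of the two screening runs; inconclusive = at least 50% in one run, below 50% in the other; inactive = inhibition below 50% in both runs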;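 note: 0% and 100% set by the maximum and minimum signal control wells on each plate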
The depositor's hits bear a star; u = inconclusive; x = no result given. Compounds with a hit are over-represented: about 1.6% of the library has one in this group of screens.

SMILES | RBBP9 inhibitor | TbHK1 inh | SDO1 yeast rescue | p47phox inh | Yeast life ext | BB579 growth dn | G6PDH counter | TbHK1 rescreen
Cc1ccccc1NC(=O)c1cc([N+](=O)[O-])ccc1NCCN1C(=O)CCC1=O | 0.6 | -26.0 | x | x | x | x | x | x
CC(C)C1N(C(N)=S)N=CC1(C)C (stereo not drawn) | -11.8 | -0.8 | x | -3.7 | x | x | x | x
Cc1occc1-c1nnc(SCC(=O)N2CCOCC2)n1CCc1ccccc1 | 4.0 | 54.4* | 0.72 | -1.4 | -5.1 | -13.7 | -9.7 | -1.6
CCOc1cc(CNC2CCCC2)c(Cl)cc1OCC(=O)Nc1ccccc1 | -8.5 | 44.7 | x | 1.7 | x | x | x | x
CCc1nnc(NC(=O)C2CCCN2C(=O)Nc2ccccc2)s1 (stereo not drawn) | -3.3 | 2.7 | x | 4.6 | x | x | x | x
CCOC(=O)CN1C(=O)SC(Nc2ccc(C)cc2)C1=O (stereo not drawn) | -5.0 | -0.1 | x | 5.0 | x | x | x | x
O=[N+]([O-])c1cccc(-c2ccc(/C=N/Nc3nc(N4CCCCC4)nc(N4CCCCC4)n3)o2)c1 | 0.5 | -31.3 | x | 9.0 | x | x | x | x
CCOC(=O)c1c(C)c(C(=O)NCc2cccnc2)c(C)n1C | -7.1 | 62.8* | 0.12 | -12.6 | -13.2 | 4.6 | -1.5 | 1.4
CCCCOc1ccc(C(=O)NNC(=S)NC(=O)CC)cc1 | -1.0 | 58.4* | -1.59 | -10.4 | -1.9 | 48.4* | -18.6 | -9.0
C/C(=C/CCC(C)[C@H]1CC[C@@]2(C)C3=C(CC[C@]12C)[C@@]1(C)CCC(=O)C(C)(C)[C@@H]1CC3)C(=O)O (stereo partly drawn) | -6.2 | 67.2* | 0.94 | -0.2 | 6.9 | -2.9 | -42.3 | 86.3*
Cn1nc(-c2ccc(Cl)cc2)nc2c(=O)n(C)c(=O)nc1-2 | -1.7 | 79.3* | -3.13 | -6.0 | -38.8 | 99.8* | 65.8* | 56.5*
Cn1c(SCc2ccc(C#N)cc2)nnc1-c1cccc(Cl)c1 | 0.6 | 54.6* | -0.21 | -7.3 | -8.9 | -41.6 | -12.3 | 19.8
Cc1ccc(N2C(=O)CSC2c2cccnc2)cc1F (stereo not drawn) | -1.3 | 54.9* | 0.21 | -0.9 | -15.5 | 19.3 | -1.9 | 1.8
COc1ccc(-c2cc(N3C(=O)Nc4ccccc4N3O)n[nH]2)cc1 | -3.3 | -0.1 | 0.44 | 2.1 | -5.2 | -14.7 | x | x
CCC1(C)Cc2c(C#N)c(N)sc(=S)c2CO1 (stereo not drawn) | 0.4 | 82.7* | 0.47 | -2.3 | -15.9 | -29.4 | 72.5* | u
CCOC(=O)C1=C(C)NC(=S)N(C(C)=O)C1c1ccc(Cl)cc1 (stereo not drawn) | -13.1 | -18.2 | -1.47 | 9.0 | x | -12.8 | x | x
CCOC(=O)c1c(C)n(-c2ccc(C)cc2)c2c(C(C(C)=O)C(=O)O)c(Br)c(O)c(O)c12 (stereo not drawn) | 8.2 | 1.7 | -0.07 | -7.3 | -7.0 | -12.7 | x | x
NC(=O)NCCCC(NC(=O)c1ccc(C#CC2(O)CCCCC2)cc1)C(=O)O (stereo not drawn) | -10.1 | 3.0 | x | -1.7 | x | x | x | x
CCOC(=O)N1CCN(C(=O)c2cc3c(s2)-c2ccc(Cl)cc2S(=O)(=O)C3)CC1 | 4.0 | -6.0 | x | -10.0 | x | x | x | x
CCC(C)COC(=O)C(C#N)c1nc2ccccc2nc1N1CCCCC1 (stereo not drawn) | -6.6 | 55.6* | -0.71 | -32.3 | 0.7 | -38.8 | -12.2 | 17.9
COC(=O)C1(S(=O)(=O)c2ccc(C)cc2)CCOCC1 | -3.2 | 62.2* | 0.3 | 1.3 | -4.3 | 4.0 | -9.4 | 1.0
Cn1c(SCc2ccc(C#N)cc2)nnc1-c1ccccc1 | 0.0 | 4.1 | 0.48 | -5.0 | -11.1 | -9.2 | x | x
C=CCN(CC=C)CCCOc1ccc(C)cc1OC | 0.7 | -1.2 | x | -15.8 | x | x | x | x
COCCn1c(=O)[nH]c(=O)c2c1nc(-c1ccc(-c3ccc(Cl)cc3[N+](=O)[O-])o1)n2Cc1ccccc1 | -3.9 | -17.9 | 0.12 | -18.7 | -0.5 | -43.4 | x | x

Screening results from PubChem BioAssay.
